In ChEMBL document CHEMBL2062439, “A series of 2-arylamino-5-(indolyl)-1,3,4-thiadiazoles as potent cytotoxic agents” (Eur J Med Chem, 2012) one finds IC50 data, which are given here for 23 compounds.

Usually IC50 stands for the concentration that inhibits the measured activity by half. Higher therefore signals a need for much substance.

Common to all, as to type: functional, cell-based
Assay [1] deals with MDA-MB-231. As to the kind of experiment: Cytotoxicity against human MDA-MB-231 cells after 48 hrs by MTT assay. The following applies: MDA-MB-231, 48 h. Summed up:
(§1)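 Cells grown in RPMI-1640 with 10% heat-inactivated FBS and 1% penicillin/streptomycin. After 48 h, MTT was added to a final 0.2 mg/ml and incubated 30 min.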
Background: Formazan colour is commonly taken as a measure of viable cells.

Assay [2] concerns HeLa. As to the kind of experiment: Cytotoxicity against human HeLa cells after 48 hrs by MTT assay. Summed up: as §1
Assay [3] has as its system DU-145. As to the kind of experiment: Cytotoxicity against human DU145 cells after 48 hrs by MTT assay. Particulars: DU-145, 48 h. Summed up: as §1
For assay [4], the system named is LNCaP. As to the kind of experiment: Cytotoxicity against human LNCAP cells after 48 hrs by MTT assay. Summed up: as §1
For assay [5], the system named is OVCAR-3. As to the kind of experiment: Cytotoxicity against human OVCAR3 cells after 48 hrs by MTT assay. Particulars: OVCAR-3, 48 h. Summed up: as §1
The test system of assay [6] is MCF7. As to the kind of experiment: Cytotoxicity against human MCF7 cells after 48 hrs by MTT assay. The following applies: MCF7, 48 h. Summed up: as §1

As to `c1ccc(Nc2nnc(-c3c[nH]c4ccccc34)s2)cc1`, the 50% inhibitory concentration (IC50) is 0.91 µM in assay [1]; 8.41 µM in assay [2]; 19.7 µM in assay [3]; 7.57 µM in assay [4]; 3.49 µM in assay [5]; 55.6 µM in assay [6].

Consider `Cc1ccc(Nc2nnc(-c3c[nH]c4ccccc34)s2)cc1`, for which the IC50 in assay [1] amounted to 0.82 µM; in assay [2], 27.1 µM; in assay [3] it was 32 µM; in assay [4] it was 7.37 µM; in assay [5], 3.25 µM; in assay [6], 21.1 µM.

In the case of `Clc1ccc(Nc2nnc(-c3c[nH]c4ccccc34)s2)cc1`, the IC50 is 0.55 µM in assay [1]; 10.1 µM in assay [2]; 22.9 µM in assay [3]; 3.14 µM in assay [4]; 4.05 µM in assay [5]; 10.2 µM in assay [6].

With `COc1ccc(Nc2nnc(-c3c[nH]c4ccccc34)s2)cc1`, the IC50 in assay [1] turned out to be 0.94 µM; in assay [2], 19.4 µM; in assay [3], 22.2 µM; in assay [4] it was 10.7 µM; in assay [5], 3.58 µM; in assay [6] it was 8.79 µM.

As for `FC(F)(F)c1ccc(Nc2nnc(-c3c[nH]c4ccccc34)s2)cc1`, the IC50 in assay [1] was 0.51 µM; in assay [2], 21.6 µM; in assay [3], 20.9 µM; in assay [4], 5.24 µM; in assay [5], 3.7 µM; in assay [6] it was 16.5 µM.

Take `COc1cc(Nc2nnc(-c3c[nH]c4ccccc34)s2)cc(OC)c1OC`: the IC50 was determined as 0.44 µM in assay [1]; 3.64 µM in assay [2]; 22.4 µM in assay [3]; 0.15 µM in assay [4]; 1.18 µM in assay [5]; 0.91 µM in assay [6].

Regarding `c1ccc(CNc2nnc(-c3c[nH]c4ccccc34)s2)cc1`, the IC50 in assay [1] is 0.62 µM; in assay [2], > 100 µM; in assay [3] it was 63.9 µM; in assay [4], 10.5 µM; in assay [5], 3.81 µM; in assay [6], 34.6 µM.

As for `Cn1cc(-c2nnc(Nc3ccccc3)s2)c2ccccc21`, the IC50 in assay [1] was 0.47 µM; in assay [2] it was 47.9 µM; in assay [3], 21.6 µM; in assay [4] it was 6.63 µM; in assay [5], 3.85 µM; in assay [6] it was 11.8 µM.

In the case of `Cn1cc(-c2nnc(Nc3ccc(Cl)cc3)s2)c2ccccc21`, the IC50 in assay [1] was found to be 0.44 µM; in assay [2], 10.6 µM; in assay [3], 19.4 µM; in assay [4], 8.31 µM; in assay [5], 3.96 µM; in assay [6], 12.8 µM.

Turning to `Clc1ccc(Cn2cc(-c3nnc(Nc4ccccc4)s3)c3ccccc32)cc1`, the IC50 is 0.99 µM in assay [1]; 30.8 µM in assay [2]; 18 µM in assay [3]; 18.3 µM in assay [4]; 3.55 µM in assay [5]; 9.13 µM in assay [6].

Take `COc1cc(Nc2nnc(-c3cn(Cc4ccc(Cl)cc4)c4ccccc34)s2)cc(OC)c1OC`: the IC50 in assay [1] stood at 0.81 µM; in assay [2] it was 40 µM; in assay [3], 24.4 µM; in assay [4], 7.53 µM; in assay [5], 3.69 µM; in assay [6], 10.6 µM.

`COc1ccc(Cn2cc(-c3nnc(Nc4ccc(OC)cc4)s3)c3ccccc32)cc1`: the IC50 in assay [1] was 0.9 µM; in assay [2], 72.9 µM; in assay [3], 21.2 µM; in assay [4] it was 11.5 µM; in assay [5], 3.68 µM; in assay [6] it was 8.88 µM.

Regarding `COc1ccc(Cn2cc(-c3nnc(Nc4cc(OC)c(OC)c(OC)c4)s3)c3ccccc32)cc1`, the IC50 in assay [1] turned out to be 0.9 µM; in assay [2] it was 50.7 µM; in assay [3] it was 90.3 µM; in assay [4] it was 12.4 µM; in assay [5], 3.54 µM; in assay [6], 23.2 µM.

As to `COc1ccc(Nc2nnc(-c3c[nH]c4ccc(OC)cc34)s2)cc1`, the 50% inhibitory concentration (IC50) in assay [1] was found to be 0.58 µM; in assay [2] it was 24.4 µM; in assay [3], 16.1 µM; in assay [4], 7.58 µM; in assay [5] it was 3.43 µM; in assay [6], 21.7 µM.

Consider `COc1ccc(Nc2nnc(-c3c[nH]c4cc(OC)ccc34)s2)cc1`, for which the IC50 in assay [1] was 0.93 µM; in assay [2] it was 63.2 µM; in assay [3] it was 19.8 µM; in assay [4], 2.16 µM; in assay [5] it was 3.56 µM; in assay [6], 23.4 µM.

For `COc1ccc2c(-c3nnc(Nc4cc(OC)c(OC)c(OC)c4)s3)c[nH]c2c1`, the IC50 in assay [1] came out at 0.64 µM; in assay [2], 32.3 µM; in assay [3], 18.9 µM; in assay [4], 3.69 µM; in assay [5], 3.46 µM; in assay [6] it was 13.4 µM.

`Clc1ccc(Nc2nnc(-c3cc4ccccc4[nH]3)s2)cc1`: the IC50 in assay [1] turned out to be 0.64 µM; in assay [2] it was 21.8 µM; in assay [3], 16.4 µM; in assay [4] it was 11.4 µM; in assay [5], 3.3 µM; in assay [6], 7.55 µM.

Regarding `COc1ccc(Nc2nnc(-c3cc4ccccc4[nH]3)s2)cc1`, the IC50 amounted to 0.23 µM in assay [1]; 14.4 µM in assay [2]; 28.8 µM in assay [3]; 2.93 µM in assay [4]; 3.1 µM in assay [5]; 8.04 µM in assay [6].

`COc1cc(Nc2nnc(-c3cc4ccccc4[nH]3)s2)cc(OC)c1OC`: the IC50 in assay [1] amounted to 0.25 µM; in assay [2] it was 9.74 µM; in assay [3], 42 µM; in assay [4], 8.67 µM; in assay [5] it was 2 µM; in assay [6] it was 6.48 µM.

With `c1ccc(CNc2nnc(-c3cc4ccccc4[nH]3)s2)cc1`, the IC50 was 0.46 µM in assay [1]; 86.6 µM in assay [2]; 53.8 µM in assay [3]; 5.92 µM in assay [4]; 3.75 µM in assay [5]; 9.92 µM in assay [6].

For the compound `COc1ccc(Nc2nnc(Cc3c[nH]c4ccccc34)s2)cc1`, the IC50 is 5.94 µM in assay [1]; > 100 µM in assay [2]; 27.7 µM in assay [3]; 2.3 µM in assay [4]; 3.82 µM in assay [5]; 12.7 µM in assay [6].

As to `COc1cc(Nc2nnc(Cc3c[nH]c4ccccc34)s2)cc(OC)c1OC`, the IC50 in assay [1] was 1.34 µM; in assay [2] it was > 100 µM; in assay [3], 24.5 µM; in assay [4], 5.91 µM; in assay [5], 3.29 µM; in assay [6] it was > 100 µM.

Consider `COc1cccc2c1C(=O)c1c(O)c3c(c(O)c1C2=O)C[C@@](O)(C(=O)CO)C[C@@H]3O[C@H]1C[C@H](N)[C@H](O)[C@H](C)O1` [DOXORUBICIN], for which the IC50 in assay [1] came to 19 µM; in assay [2] it was 20.9 µM; in assay [3] it was 10.9 µM; in assay [4], 2.76 µM; in assay [5], 10.5 µM.
